# Screening results deposited in PubChem BioAssay by several laboratories.
# This excerpt belongs to a sample that is enriched for hits.
# Lmaj promast – reduces viability of Leishmania major promastigotes | resazurin fluorescence viability | inhibition, % at 10 µM | actives 9% (n = 200,000); in the data active = inhibition above about 50%;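 also: promastigotes grown with compound for 44 hours at 28 °C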
# T cruzi repl – T. cruzi replication inhibition; T. cruzi beta-gal in NIH3T3, luminescence, 90 h; inhibition, % (concentration not given with the values); actives 1.4% (n = 300,000); AID 1885;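 active = mean inhibition across valid replicates above about 55%, limit read from the data; inconclusive = mean below that limit but half or more replicates reach it; inactive = mean below it, under half of replicates reach it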;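 also: signal also drops with host cell toxicity which is not excluded here; higher percent means less beta-gal luminescence so fewer parasites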
#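 Test system: β-gal T. cruzi (Tulahuen C4) inside NIH/3T3 cells / Quantity: 5,000 cells/well / Measured by: luminescence from GalScreen with 0.05% NP40, read after 60 min / Medium: DMEM plus 2% FBS / Measure: parasite load inhibition, % / Reagent: Tulahuen C4 trypomastigotes, 5000/well / Schedule: co-culture of at least 90 h after 3 h attachment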
# HSF1 inh – HSF1 inhibition; NIH3T3-HGL HSE-luciferase, MG132-induced, luminescence 8 h; hits give low values; activity change, negative = inhibition, % at 7.5 µM (by protocol); actives 0.77% (n = 300,000);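 active = more than half of replicate wells show activity change below -50%, luminescence cut by over half; inconclusive = some wells, but at most half, below -50%; inactive = no replicate well below -50%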;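 also: luciferase reports HSF-1 transcriptional activity via heat shock element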
# HSF-1 act – increases HSF-1 driven luciferase reporter signal. AID 504408. NIH3T3-HGL HSF-1 luciferase reporter, MG132, 8 h; 100% = twice DMSO control signal. activation, % at 9 µM. actives 1.7% (n = 300,000);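 active = mean replicate activation of at least 50% with a set share of replicates each reaching 50%; inconclusive = only one of those two conditions met; inactive = mean below 50% and too few replicates reaching it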
# Hsp70 act – switches on Hsp70 transcription | HeLa Hsp70 promoter luciferase reporter, luminescence; scaled: vehicle 0, proteasome-inhibitor control 100% | activation, % at 10 µM | actives 0.04% (n = 200,000) | AID 1203;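 active = activation above the mean across all tested compounds plus 3 SD, cutoff set per campaign, cut at about 5.5% in these data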
# Numbers stand for hits; i = inactive; ? = inconclusive; nt = not tested or not shown.
SMILES,Lmaj promast,T cruzi repl,HSF1 inh,HSF-1 act,Hsp70 act
Cc1ccc(S(=O)(=O)N2CCN(C(=O)c3cccc(F)c3)CC2)cc1,i,i,-53.5,i,i
Cc1ccc(C(=O)Nc2ncc(Cc3ccccc3)s2)o1,i,i,i,54,i
CN(C)CCCNc1ccc(-c2nn(C)c(=O)c3ccccc23)cc1[N+](=O)[O-],100,68,i,i,i
O=c1c2c3c(sc2nc2n1N=C(c1cccs1)CS2)CCCC3,i,i,i,i,i
CCCn1c(C(=O)OC)cc2c1ccn2-c1ccc(F)cc1,99,i,i,i,i
CC(C)(c1ccccc1)c1ccc(OCC(O)CNC2CCN(Cc3ccccc3)CC2)cc1 (stereo not given),101,62,i,i,i
COc1ccc(NC(=O)c2oc3ccccc3c2NC(=O)c2ccc3c(c2)OCO3)cc1,100,i,i,i,i
O=C(Nc1cccc(-c2csc(Nc3cccc(C(F)(F)F)c3)n2)c1)c1ccccc1,nt,i,i,i,nt
CCOC(=O)c1sc(NC(=O)c2sccc2C)cc1C,69.1,i,i,73.4,i
NS(=O)(=O)c1ccc(-c2ccc(/C=C3\C(=O)Nc4ccccc43)o2)cc1,nt,i,i,i,nt
O=C(OC1CCCCC1)c1ccc(NC(=O)c2ccco2)cc1,75,i,i,i,i
CCCCn1c(NCc2ccc3c(c2)OCO3)nc2ccccc21,i,i,i,i,i
CC(C)OC(=O)Cc1nc2sc(-c3ccccc3)cc2c(=O)[nH]1,nt,i,i,51.7,nt
COc1cccc(CSCC(=O)NCCc2ccccc2)c1OC,nt,i,i,i,nt
O=C1CN(C(=O)CNCc2ccccc2Cl)c2ccccc2N1,nt,i,i,i,nt
Clc1cccc(-c2cc3nc4c(c(N5CCN(c6cnccn6)CC5)n3n2)CCCC4)c1,62,nt,nt,nt,i
COc1cccc(CN(C)Cc2c(O)ccc3ccccc23)c1,nt,i,i,97.4,nt
COc1ccc(/C=C/C(=O)NCC(=O)N/N=C/c2cccs2)cc1,nt,i,i,i,nt
O=C(Nc1ccc(NC(=O)c2cc([N+](=O)[O-])ccc2N2CCOCC2)cc1)c1cccs1,i,i,i,i,i
Cc1ccccc1S(=O)(=O)Cc1ccc(C(=O)NC2CC2)o1,nt,i,i,i,nt
c1ccc(C2Nc3ccccc3-c3nc4ccccc4n32)cc1 (stereo not given),69,i,i,i,i
O=C(CSc1nnc(Cn2nnc(-c3ccccc3)n2)n1-c1ccccc1)Nc1ccccc1,i,i,i,i,i
CCOc1ccc2cc(/C=C/C(=O)c3ccco3)c(Cl)nc2c1,64,i,i,i,i
O=C(CCN1CCN(Cc2ccccc2)CC1)Nc1ccc(OCc2ccccc2)cc1,i,i,i,i,i
Cc1cc(C)n(-c2ccc(C(=O)NC3CCCCC3)cc2)n1,i,i,i,i,i
SMILES,Lmaj promast,T cruzi repl,HSF1 inh,HSF-1 act,Hsp70 act
CC1CC(C)CN(c2cc3c(cc2[N+](=O)[O-])C(=O)N(c2ccccc2)C3=O)C1 (stereo not given),84.9,i,i,i,i
CCOC(=O)c1ccc(Oc2c(C)oc3cc(OS(C)(=O)=O)ccc3c2=O)cc1,53,i,i,i,i
CCOC(=O)c1ccc(NC(=S)Nc2cccc(C)n2)cc1,57,i,i,i,i
COc1cc(NC(=S)NCc2cccnc2)cc(OC)c1,95.8,i,i,i,i
O=C(Nc1nc2c(s1)CCCC2)c1ccc(Br)o1,i,i,i,i,i
CCN(CC)CCCNc1nc2cc(OC)c(OC)cc2c2nc(-c3ccccc3)nn12,101,61,i,i,i
c1cn2c(Nc3ccc4c(c3)OCCO4)c(-c3ccc(N4CCOCC4)cc3)nc2cn1,nt,i,i,i,nt
O=C(CN1CCOCC1)N/N=C/C(Br)=C\c1ccccc1,i,i,i,i,i
CCOC(=O)C1CCCN(CCC(C)c2ccccc2)C1 (stereo not given),77.8,i,i,i,i
Cc1csc(SCC(=O)Nc2sc3c(c2C#N)CCC3)n1,99.4,i,i,i,i
CCOC(=O)CSC1=C(C#N)C(c2ccc3c(c2)OCO3)CC(=O)N1 (stereo not given),73,i,i,i,i
O=C(c1cc2cc(Br)ccc2s1)N1CCOCC1,i,i,i,i,i
N#C/C(=C\c1c(F)cccc1Cl)C(=O)NC1CC1,nt,i,i,i,nt
CCCCCCCC[n+]1cccc2c3ccccc3ccc21,101,68,i,i,i
C=CCC1NCCc2c(Br)cccc21 (stereo not given),i,i,i,i,i
Cc1oc(-c2ccc3ccccc3c2)nc1CN(C)C(C)c1ccncn1 (stereo not given),i,i,i,i,i
COCC(=O)Nc1nc(-c2ccc([N+](=O)[O-])cc2)cs1,i,i,i,i,i
C/C(=N\OCC(=O)OCC(=O)NCc1ccccc1)c1ccc2c(c1)OCO2,nt,i,i,i,nt
Cc1cc(NC(=O)c2ccccc2)sc1C,i,i,i,60,i
CCCC(NC(=O)Cc1c(C)c2c(cc(C)c3c(C)coc32)oc1=O)C(=O)O (stereo not given),nt,i,i,i,nt
CCOC(=O)C(C(=O)OCC)C(C(=O)OCC)N1CCOCC1 (stereo not given),100,i,i,i,i
Cc1cccc(CS(=O)(=O)Cc2ccc(C(=O)NCc3ccccc3)o2)c1,nt,i,i,i,nt
COc1ccc(/C=N/Nc2nc(N3CCCC3)nc(N3CCCC3)n2)cc1,63,i,nt,nt,i
COc1ccccc1C(=O)Nc1nnc(SCC(=O)NC2CCCC2)s1,nt,i,i,i,nt
Cc1oc(-c2cccc(Cl)c2)nc1CN1CCCC(C(=O)NCCCN2CCOCC2)C1 (stereo not given),101,63,i,i,i
SMILES,Lmaj promast,T cruzi repl,HSF1 inh,HSF-1 act,Hsp70 act
COc1ccc(CCC(C)N2CCOCC2)cc1 (stereo not given),nt,i,i,i,nt
CCOC(=O)c1ccc(-n2cncn2)nc1,i,i,i,i,i
NNC(=O)c1cc(C23CC4CC(CC(C4)C2)C3)[nH]n1,nt,i,i,i,nt
O=C(NCc1nc2ccccc2[nH]1)C1=C[C@@H](c2ccc(Br)cc2)C[C@@H](OCCCCO)O1,i,i,i,i,i
CC(C)CNC(=O)c1cccc(NC(=O)CCc2ccccc2)c1,i,i,i,i,i
COc1ccc(-c2cc(C(F)(F)F)nc(N3CCN(C)CC3)n2)cc1OC,85,i,i,i,i
CC(C)Oc1ccc(CNC2CCOC(C)(C)C2)cc1 (stereo not given),86,i,nt,nt,i
